Screening data as filed in PubChem.
The full list was thinned out, with hits kept by preference.
UPR XBP1 act: activators of adaptive XBP1 UPR arm, primary screen, cell-based, CHO-XBP1 luciferase reporter, luminescence, uHTS | hit rate 0.33% among 330,000 | activation, % at 20 µM | IRE1-XBP1 UPR activation; percent of tunicamycin response, DMSO as zero;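 active means versus positive control, 20 µM dose yields 30% or more activation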;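 further: 100% = tunicamycin at 10 µg/mL and 0% = DMSO only wells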
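Material: CHO-XBP1 cells stably carrying IRE1-XBP1-driven luciferase reporter / Amount: 1000 cells per well / Compound: 20 µM, 1% DMSO / Times: 6 h treatment, 37 °C / Detection: luciferase luminescence / Measure: % activation of reporter signal versus tunicamycin and DMSO controls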
TbMetRS inhib: T. brucei MetRS inhibitors, primary screen, biochemical, luminescence; inhibition, % at 11.9 µM; hit rate 0.4% among 360,000; methionyl-tRNA synthetase (Trypanosoma brucei brucei); AID 624268, 2012; purified T. brucei MetRS, ATP depletion, Kinase-Glo luminescence;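 active means inhibition above a per-plate cutoff of the control wells' mean inhibition plus 3 SD, cut at about 5.5% in these data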;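 further: 0% = DMSO wells median and 100% = median of wells with control inhibitor compound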
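Material – parasite MetRS enzyme · Medium – HEPES-MgCl2-KCl buffer plus DTT, spermine, BSA, pyrophosphatase · Reagent – ATP, methionine and E. coli bulk tRNA substrates · Times – 15 min enzyme-compound preincubation, 2 h reaction, 10 min detection, 25 °C · Measured by – luminescence of leftover ATP · Evaluation – percent inhibition relative to median high and low control wells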
CHOP inhibitor: inhibitors of CHOP promoter induction, primary screen, cell-based, unfolded protein response, luciferase reporter; CHO-K1 CHOP-promoter luciferase, tunicamycin-induced, 15-18 h; inhibition, % at 10 µM; hit rate 3.8% among 220,000; AID 2732, 2010;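 active means compounds that reduced the stress-induced luciferase reporter signal by more than about 70% of percent inhibition, limit read from the data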;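 further: 0% = tunicamycin plus vehicle and 100% = wells without tunicamycin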
CHOP UPR activ: activators of apoptotic CHOP UPR arm, primary screen, cell-based, CHO-CHOP luciferase reporter, luminescence, uHTS. UPR activation; percent of tunicamycin response over DMSO baseline. activation, % at 10 µM. hit rate 0.34% among 330,000. AID 449763, 2010;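 active means at 10 µM dose, activation of 40% or more, normalized to positive control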;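 further: 100% = tunicamycin at 10 µg/mL and 0% = DMSO alone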
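assay system = CHO CHOP reporter cells | amount = 500 CHO-CHOP cells per well | buffer or medium = F12 with 10% FBS | incubation = 16-18 h cell attachment, then 6 h compound exposure, 37 °C | detection = luminescence read with Steady-Glo | read-out = percent activation relative to tunicamycin control | controls = tunicamycin high control, DMSO low control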
V-ATPase pH: regulators of yeast V-ATPase proton pumping, primary screen, pHLuorin cytosolic pH fluorescence; S. cerevisiae; response, % at 10 µM; hit rate 0.37% among 350,000; AID 504577, 2011; in the data active means response mostly above about 7.3%, no sharp cut-off; inactive means mostly below about 5.4%; further: actives read high
V-ATPase pH SP: yeast V-ATPase proton pumping modulators, confirmation, S. cerevisiae, pH-sensitive GFP, second cherry-pick; shares compounds with V-ATPase pH; S. cerevisiae pHLuorin cytosolic pH, V-ATPase proton transport; response, % at 10 µM; hit rate 2% among 980; in the data active means response above about 24%;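 further: plate controls were vehicle wells for no effect and positive control wells for full effect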
* hit, by the source's call; x = not tested or not shown.

SMILES	UPR XBP1 act	TbMetRS inhib	CHOP inhibitor	CHOP UPR activ	V-ATPase pH	V-ATPase pH SP
CCOC(=O)c1c(NC(=O)COC(=O)CCNS(=O)(=O)c2ccccc2)sc(C(=O)NC)c1C	x	0.2	x	x	9.8*	0.9
COc1ccc(-c2c(C)n([O-])c3c([n+]2=O)CCCC3)cc1	-3.5	-0.6	4.7	0.6	10.2*	7.9
CC1CCc2c(sc3ncn(Cc4ccc(C(=O)O)cc4)c(=O)c23)C1 (stereo not drawn)	-2.4	1.4	-25.9	1.4	6.6*	2.9
Cc1ccc(S(=O)(=O)N2CCN(C(=O)COC(=O)CCOc3cc(C)ccc3C)CC2)cc1	-1.8	-0.7	x	2.6	10.1*	2.1
O=C(NC(Cc1ccccc1)C(=O)N1CCN(c2ccccn2)CC1)c1ccco1 (stereo not drawn)	-0.9	-1.1	12.2	0.7	12.2*	-1.8
CCOC1=C2[C@H](c3ccccc3)N(S(=O)(=O)c3ccc(C)cc3)C(C(C)(C)C)[C@H]2n2c(=O)n(-c3ccccc3)c(=O)n2C1 (stereo partly drawn)	x	0.2	x	x	x	x
CCOC(=O)c1c(C)[nH]c(C(=O)COC(=O)c2cnc(C)cn2)c1C	-0.9	0.2	35.2	-1.8	11.2*	1.7
C/C(=N\NC(=S)NC1CCCCC1)c1cccc(C(F)(F)F)c1	-1.4	-0.5	69.3	-0.5	13.2*	1.9
Clc1ccccc1OCCCOc1cccc2cccnc12	-0.9	-0.6	x	3.2	11.8*	19.6
Cc1ccc(C2c3[nH]c4ccccc4c3C[C@H]3C(=O)N(c4ccccc4C(=O)N4CCC[C@@H]4C(=O)O)C(=O)N23)cc1 (stereo partly drawn)	1.5	4.5	x	0.2	1.7	x
CCOC(=O)C1C(=O)N(O)CC1c1cccc(Oc2ccccc2)c1 (stereo not drawn)	-1.9	-0.7	24.1	1.7	12.5*	0.1
Cc1nn(C)c(C(=O)Sc2cccc(Cl)c2)c1[N+](=O)[O-]	26.9	-0.2	61.2	9.6	-1.9	x
CN1CCCCC1(C)C(=O)NCc1ccc(C(C)(C)C)cc1 (stereo not drawn)	x	-0.3	x	x	x	x
Cc1ccc(-n2c(-c3ccncc3)n[nH]c2=S)c(C)c1	-0.1	-1.4	-0.4	2.1	1.7	x
CCOc1cccc(N2C(=O)CC(NNC(=O)c3ccc(Br)o3)C2=O)c1 (stereo not drawn)	-1.6	0.0	11.2	1.6	3.1	x
O=C(NCCc1ccc(O)c(Br)c1)c1ccc(Br)o1	x	-1.5	x	x	x	x
O=C(NCCc1cccs1)c1ccc(Cl)c(Cl)c1	11.1	-0.7	8.2	4.8	8.8*	1.0
CCCCn1c(=O)c(C(=O)OCC)c(O)c2ccccc21	0.7	-0.9	21.0	-2.0	9.8*	2.9
O=S(=O)(c1ccccc1)c1nc(NCc2ccccc2)sc1Cl	-1.7	-0.5	42.4	0.6	-1.4	x
COCCNC(=S)N(CCc1c(C)[nH]c2ccccc12)Cc1ccco1	-3.3	-0.4	0.8	0.2	10.7*	-2.9
Cc1[nH]c(C)c(S(=O)(=O)N(C)Cc2ccccc2)c1C(=O)N1CCCC1	-1.9	-0.2	x	2.6	-1.8	x
C/C(=N\O)C(C)(C)Nc1cccc(Br)c1	-5.2	0.0	7.3	-1.0	15.6*	3.9
Cc1nc2c(C#N)c[nH]n2c(=O)c1CCO	-0.5	-0.6	3.9	1.9	-0.9	x
COc1cc(NC(=O)Cn2cnc3c(NCc4ccccc4)ncnc32)cc(OC)c1OC	2.0	-0.7	x	2.1	10.9*	2.2
NC(Cc1ccccc1)c1csc(Nc2ccc(C(=O)c3ccccc3)cc2)n1 (stereo not drawn)	x	-0.1	x	x	x	x
SMILES	UPR XBP1 act	TbMetRS inhib	CHOP inhibitor	CHOP UPR activ	V-ATPase pH	V-ATPase pH SP
COc1cccc(NC(=O)c2ccccc2-c2ccccc2)c1	-0.9	0.0	6.3	0.3	8.8*	-3.0
CC(=O)c1c(C)[nH]c(C(=O)NCc2cccc(Cl)c2)c1C	-2.6	4.7	-16.9	-0.2	9.6*	-1.5
O=C(Nc1nnc(-c2ccccc2Cl)o1)c1ccco1	2.0	-1.1	-20.8	1.6	11.3*	0.6
N.N.O=C(O)C1(C(=O)O)CCC1.[Pt+2]	x	x	-1.5	x	x	x
CCNC(=S)N(CCc1c(C)[nH]c2ccc(Cl)cc12)Cc1ccco1	-3.3	-0.7	24.9	0.5	-1.2	x
O=[N+]([O-])c1ccc2c(c1)C(O)n1nc(-c3ccc(Cl)cc3Cl)nc1S2 (stereo not drawn)	-3.9	0.3	25.0	-0.2	7.3*	-0.7
Nc1nnc(SCCCC(=O)c2ccc(F)cc2)s1	0.9	-0.8	28.4	6.6	0.2	-3.5
Cn1c(=O)c2c(ncn2CC(=O)NC(C)(C)C)n(C)c1=O	-0.3	0.1	0.8	0.0	1.0	x
COc1ccc(-c2c(-c3ccc(C#N)cc3)oc(=O)c3cc(OC)c(OC)cc23)cc1	-0.9	-0.1	x	3.1	-2.5	x
COc1ccc(-c2nnc(NC(=O)c3ccccc3C)o2)cc1	-2.1	-0.2	-24.3	-0.3	11.8*	6.8
COc1cc(OC)cc(C(=O)Nc2ccccc2C(=O)NC2CC2)c1	0.4	-0.2	x	-1.6	3.7	x
N#C/C(=C\c1cc(Cl)cc(Cl)c1O)C(=O)NC1CCCCC1	-0.6	-0.5	17.0	1.3	15.3*	1.4
COc1ccc(OC)c(NP2(=O)OCC(C)([N+](=O)[O-])CO2)c1 (stereo not drawn)	x	-0.3	x	x	6.0	x
CCCCCOC(=O)C1=C(C)NC(=O)NC1c1ccccc1 (stereo not drawn)	-1.9	-0.2	x	2.7	11.7*	6.1
CN(C)C(CNC(C(=O)Nc1ccc([N+](=O)[O-])cc1Br)c1ccccc1)c1ccccc1 (stereo not drawn)	-3.5	-0.8	32.5	0.2	-2.2	x
O=C(OCc1ccccc1Cl)c1cccnc1Cl	1.4	0.3	22.9	1.3	9.5*	0.6
CC(=O)C1CCC2C3CCC4=CC(=O)CCC4(C)C3(F)C(O)CC12C (stereo not drawn)	x	-0.2	x	x	1.9	x
O=C(N=C1SC2CS(=O)(=O)CC2N1Cc1ccccc1)C1CC1 (stereo not drawn)	x	0.0	x	x	0.0	x
COc1ccc(Cc2n[nH]c(=O)c3ccccc23)cc1OC	0.1	-0.5	7.0	-1.0	21.6*	3.4
CCCCn1c(N)c(N(CC(C)C)C(=O)CC2OC(=O)c3ccccc32)c(=O)[nH]c1=O (stereo not drawn)	-2.3	-0.5	x	1.0	10.7*	0.9
Cc1ccccc1S(=O)(=O)Cc1ccc(C(=O)NCCCN2CCN(C)CC2)o1	-0.7	1.8	11.9	1.1	7.6*	1.4
Fc1c(F)c(F)c(N=Cc2ccc3ncccc3c2)c(F)c1F	4.3	-0.3	13.0	4.2	1.0	x
